Reference: PubChem BioAssay AID617 (SRMLSC, 2007)

Test system: E. coli BW25113 ΔtolC growth inhibition, OD615
Experiment: growth inhibitors of E. coli tolC mutant, dose response, strain BW25113 ΔtolC::kan (AID 617)
Method in brief: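 System – E. coli BW25113 ΔtolC::kan bacteria · Input – inoculum from 1:1000-diluted 1.5 h subculture · Buffer or medium – LB plus kanamycin · Compound – serial dilution series of compound · Timing – bacterial growth with compound for 20 h, 37 °C · Measured by – OD615 · Read-out basis – growth-inhibition IC50 from four-parameter logistic curve, bounds set to 0% and 100% · Benchmarks – chloramphenicol 30 µM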

| Compound | IC50 [µM] |
| --- | --- |
| N#Cc1ccc(NC(=O)Nc2ccc(Cl)cc2)cc1 | 0.52 |
| COC(=O)c1sc(N2C(=O)C(O)=C(C(=O)c3ccc(C)o3)C2c2ccc(F)cc2)nc1C (centres undefined) | 15.6 |
| CCCOC(=O)/C(C(N)=NCc1ccccc1)=C(\O)OCCC | 16.4 |
| O=C(c1cc2nc(-c3ccco3)cc(C(F)(F)F)n2n1)N1CCN(c2ccccc2)CC1 | 10.3 |
| Cc1onc(-c2ccccc2)c1C(=O)Nc1sc2c(c1C#N)CCC2 | 10.1 |
| Cc1nc(N2CCN(c3ccccc3)CC2)nc2c1C(=O)CCC2 | 26.6 |
| c1ccc2c(c1)CCN(c1nc3cc4c(cc3s1)OCCO4)C2 | 14.8 |
| CCCCCCc1ccc(-c2ncc(N)cn2)cc1 | 16.6 |
| Cc1cc(C)nc(-n2nc(C)cc2Nc2ccccc2)n1 | 2.65 |
| COc1nc(N(c2ccccc2)c2ccccc2)nc(-n2ccnc2)n1 | 5.65 |
| CCOC(=O)Cc1nnc2c(Nc3ccccc3F)nc3nonc3n12 | 6.82 |
| CCCCc1c(C)nn(-c2nnc3c4ccccc4n(CC)c3n2)c1C | 1.77 |
| CCOC(=O)c1ccc(N2C(=O)c3n[nH]c(C)c3C2c2ccc(OC)cc2OC)cc1 (centres undefined) | 16.8 |
| c1ccc(CN2CCN(c3nc(-c4ccccc4)nc(-n4ccnc4)n3)CC2)cc1 | 6.13 |
| Cc1cccc(-c2cc3nc4c(c(N5CCOCC5)n3n2)CCCC4)c1 | 16 |
| Cc1ccccc1C1=NCC(=O)N(CC(=O)NCc2ccco2)c2sc3c(c21)CCCC3 | 28.6 |
| CCCCCc1cc(O)c2c(C)cc(=O)oc2c1 | 2.16 |
| Cc1nn(Cc2ccc(C(=O)N3c4ccc(F)cc4CCC3C)o2)c(C)c1Br (centres undefined) | 9.71 |
| O=C(Nc1nc(-c2ccccc2)cs1)c1cccs1 | 5.9 |
| COc1ccc(-c2cc3nc4c(c(N5CCC6(CC5)OCCO6)n3n2)CCCC4)cc1 | 28.8 |
| CCOc1ccc2nc(NC(=O)C(CC)Sc3nc(C)cc(=O)[nH]3)sc2c1 (centres undefined) | 12.1 |
| O=C(CN(Cc1ccc2c(c1)OCO2)C(=O)CSc1nc2ccccc2o1)NC1CCCCC1 | 6.11 |
| CS(=O)c1nc(-c2ccc(Br)cc2)cc(-c2ccccc2)c1C#N (centres undefined) | 10.4 |

| Compound | IC50 [µM] |
| --- | --- |
| CC(C)(C)OC(=O)N1CCC[C@H]1c1nnc(SCc2ccc(Cl)cc2Cl)o1 | 11 |
| CCOC(=O)c1cn(CC)c2cc(N3CCSCC3)c(F)cc2c1=O | 1.4 |
| C=CCOC(=O)C(C#N)c1nc2ccccc2nc1N1CCCC1 (centres undefined) | 8.74 |
| Cc1ccc(C)c(C(=O)CSc2n[nH]c(-c3ccncc3)n2)c1 | 2 |
| OC(c1cccc(OCc2ccccc2)c1)c1nnc(-c2ccccc2)o1 (centres undefined) | 72.1 |
| CCOc1ccc(-c2nc(C#N)c(N3CCCCCC3)o2)cc1 | 12.7 |
| O=C(Oc1ccc2ccccc2c1Cl)N1CCCC1 | 23.2 |
| N#CC1=C(N)SC(N)=C(C#N)C1CCC1CCCCC1 | 3.65 |
| COc1ccc(-c2noc(C)c2-c2ccc3ccccc3n2)c(O)c1 | 8.91 |
| O=C(CCCSc1nc(-c2ccco2)cc(C(F)(F)F)n1)Nc1ccc2c(c1)OCO2 | 4.61 |
| CCOC(=O)C1CCN(c2ncnc3c2oc2ccc(Br)cc23)CC1 | 12.8 |
| COc1ccc(CN(Cc2cc3cc4c(cc3[nH]c2=O)OCO4)C(=O)NC2CCCCC2)cc1 | 20.2 |
| CC1(C)Cc2c(c(N3CCCC3)nc3sc4c(N5CCN(CCO)CC5)ncnc4c23)CO1 | 18.1 |
| CCOC(=O)c1cnc(-n2nc(C)cc2C)nc1N(CC)CC | 12.3 |
| CC(C)C(c1nnnn1C1CCCC1)N1CCCc2ccccc21 (centres undefined) | 15.7 |
| CCc1ccccc1NS(=O)(=O)c1ccc2[nH]cc(C(=O)NCc3ccco3)c(=O)c2c1 | 22 |
| COc1ccccc1C1SCCN1S(=O)(=O)c1cccc(C(F)(F)F)c1 (centres undefined) | 16.4 |
| CC(C)CCOC(=O)c1c(N)n(CC2CCCO2)c2nc3ccccc3nc12 (centres undefined) | 18.3 |
| Cc1cc(C(=O)CSc2nc3ccccc3o2)c(C)n1C1CC1 | 7.02 |
| CCc1cc2cc(C(=O)N3CCN(Cc4ccccc4)CC3)sc2s1 | 10.3 |
| Cc1ccc(-c2csc3ncn(-n4c(C)ccc4C)c(=O)c23)o1 | 14.9 |
| Cc1ccc2ccc(S(=O)(=O)n3nc(C)cc3C)cc2c1 | 14.5 |
| N#Cc1nc(COc2ccc(Cl)cc2)oc1N1CCCCCC1 | 8.68 |

| Compound | IC50 [µM] |
| --- | --- |
| COc1ccc(-c2noc(Cc3ccc(Cl)cc3)n2)cc1OC | 75 |
| N#Cc1cn(Cc2ccccc2)c2ccccc12 | 15.3 |
| CCN(C1CCCCC1)S(=O)(=O)c1ccc(OC)c(C)c1 | 16.9 |
| Cc1c(NC(=O)Nc2ccc(Cl)c(Cl)c2)c(=O)n(-c2ccccc2)n1C | 39.6 |
| CC1CCCN(S(=O)(=O)c2ccc(C(=O)Nc3nnc(-c4ccccc4Cl)o3)cc2)C1 (centres undefined) | 0.41 |
| O=C(NCc1ccco1)c1sc(=S)n2c1[nH]c(=O)c1ccccc12 | 1.26 |
| CC1CCCCN1S(=O)(=O)c1ccc(C(=O)Nc2nnc(-c3cccs3)o2)cc1 (centres undefined) | 0.24 |
| c1ccc2c(c1)oc1c(N3CCN(Cc4ccc5c(c4)OCO5)CC3)ncnc12 | 10.9 |
| Cn1c(=O)n(CCCOc2ccc(Cl)cc2)c2ccccc21 | 15.7 |
| O=C(c1cc2nc(-c3ccco3)cc(C(F)(F)F)n2n1)N1CCN(c2ccc(F)cc2)CC1 | 10.2 |
| CC(C)c1nc(N2CCN(C(=O)c3ccco3)CC2)c2c3c(sc2n1)CCCC3 | 13.6 |
| O=C(CC1CCCCC1)c1c(O)c2ccccc2oc1=O | 1.72 |
| COc1ccc(NS(=O)(=O)c2ccc3oc(Nc4ccc5c(c4)OCCO5)nc3c2)cc1 | 7.68 |
| Cc1cccc(Cc2c(C)nc3c(C(=O)NCc4ccco4)cnn3c2C)c1 | 49.6 |
| CCOC(=O)c1cc2sccc2n1Cc1ccc(C#N)cc1 | 11.1 |
| CC1CC(C)CN(c2ncnc3c2cnn3Cc2ccc(Cl)cc2)C1 (centres undefined) | 6.08 |
| N#Cc1cn(Cc2cccc(Cl)c2)c2ccccc12 | 7.45 |
| CCN(CCCNC(=O)CCc1nc(-c2ccc(C)cc2)no1)c1cccc(C)c1 | 68.8 |
| O=C(Nc1nc(SCc2ccc(F)cc2)ns1)c1ccco1 | 4.2 |
| C=CCNc1ncnc2c1[nH]c1ccc(C)cc12 | 2.38 |
| OCCN1CCN(c2nc(-c3ccccc3)c3cc(Cl)ccc3n2)CC1 | 60.6 |
| O=C1C2=C(Nc3ccccc3SC2c2ccco2)c2ccccc21 (centres undefined) | < 0.2 |
| CS(=O)(=O)N1CCc2cc(-c3csc(NC(=O)Cc4cccs4)n3)ccc21 | 21.7 |

| Compound | IC50 [µM] |
| --- | --- |
| O=C(Cn1c2c(c(-c3ccccc3)cc1=O)CCCC2)N1CCCCCC1 | 6.09 |
| OC(COc1ccc2ccccc2c1Br)Cn1ccnc1 (centres undefined) | 7.54 |
| O=C(Nc1nnc(-c2ccc3c(c2)CCCC3)o1)C1COc2ccccc2O1 (centres undefined) | 0.45 |
| [O-][N+]1=c2ccc(Nc3ccccc3)cc2=NC12CCCCC2 | 15.3 |
| COC(=O)c1sccc1NC(=O)c1ccc(Cl)s1 | 4.02 |
| Cc1ccc(S(=O)(=O)Nc2cccc3ncccc23)s1 | 1.65 |
| O=C(Nc1ccc(Cl)c(C(F)(F)F)c1)c1ccco1 | 7.46 |
| O=C(COn1nnc2ccc(C(F)(F)F)cc21)Nc1nnc(-c2ccccc2)o1 | 0.64 |
| COc1cccc(Cn2c(Oc3cccc(C)c3)nc3c2c(=O)n(C)c(=O)n3C)c1 | 14.3 |
| CCc1cc(C(=O)COc2ccccc2F)c(O)cc1O | 10.8 |
| O=C(Nc1cccc(Cl)c1)N(CCCN1CCOCC1)Cc1ccccc1F | 7.19 |
| O=C1OC(c2ccc(O)cc2)(c2ccc(O)cc2)c2ccccc21 | 4.01 |
| COCCNc1nc(-n2nc(C)cc2C)nc2sc3c(c12)CCCC3 | 6.71 |
| CCCOc1ccc(C(=O)N2CCN(c3ccc(NC(=O)CC)cc3Cl)CC2)cc1 | 14.6 |
| Cc1noc(NS(=O)(=O)c2ccc(NC(=O)COc3ccc(Cl)cc3Cl)cc2)c1C | 9.41 |
| Cc1cccc(N2CCN(C(=O)c3cc4n(n3)C(C(F)(F)F)CC(c3ccco3)N4)CC2)c1C (centres undefined) | 6.74 |
| CCOC(=O)c1c(NC(=O)CN2CCCCC2)sc2c1CCN(C(=O)OCC)C2 | 10.7 |
| CC(C)(C)N1C(=O)Cc2c1nc(N)c1c(N)nc(N3CCCCC3CO)c(C#N)c21 (centres undefined) | 6.59 |
| CCOc1ccccc1N1CCN(C(=O)Nc2ccc(F)c(Cl)c2)CC1 | 10.2 |
| Cc1ccc(Nc2nc(CSc3nnnn3-c3ccccc3)cs2)cc1 | 11.5 |
| Cc1ccc2cc(CN(Cc3ccccc3)Cc3nnnn3C3CCCC3)c(=O)[nH]c2c1 | 11.6 |
| COc1ccc(Oc2cn[nH]c2-c2ccc(O)cc2O)cc1 | 7.86 |
| COC(=O)c1c(NC(=O)CCc2ccc(C)o2)sc(C)c1C | 26.8 |

| Compound | IC50 [µM] |
| --- | --- |
| CN(C)c1ccc(/C=N/n2ncc3ccccc32)cc1 | 34.6 |
| CCNc1nc(SCc2ccccc2)nc(N2CCOCC2)n1 | 17.8 |
| COc1ccc(NC(=O)c2ccc(Cl)c(S(=O)(=O)N3CCc4ccccc4C3)c2)cn1 | 8.1 |
| O=S(=O)(Nc1cc(Cl)ccc1N1CCCCC1)c1cccs1 | 12.5 |
| N#Cc1c(NC(=O)c2ccc(Cn3cc(Br)cn3)o2)sc2c1CCCCCC2 | 11.5 |
| N#Cc1nc(COc2ccc(-c3ccccc3)cc2)oc1NCc1cccnc1 | 8.6 |
| c1ccc(-c2nc(N3CCCCCC3)c3ccccc3n2)nc1 | 1.68 |
| CCCCCCN=C(CC)c1c(O)n(CCCC)c(=O)[nH]c1=O | 11.8 |
| COc1ccc2c(c1)OC(O)(C(F)(F)C(F)F)CC2=O (centres undefined) | 7.68 |
| Cc1ccc(C(C)C)c(Oc2nnnn2-c2ccccc2)c1 | 14.7 |
| Cc1cccc(N2CC(c3nc4ccccc4n3C)CC2=O)c1C (centres undefined) | 4.93 |
| Clc1ccc(OCCN2CCN(c3ncnc4sccc34)CC2)cc1 | 16.1 |
| Cc1cc(NC(=O)c2noc3c2CCCC3)nn1Cc1ccc(Cl)cc1 | 18.4 |
| Cc1ccc(C)n1-n1cnc2sc(-c3ccccc3)cc2c1=O | 7.12 |
| Cc1cccc(N2CCN(C(=O)c3ccc(NS(=O)(=O)c4c(C)noc4C)cc3)CC2)c1C | 16.2 |
| CCOC(=O)c1sc2nc(CC(=O)OC)nc(N3CCN(c4ccccn4)CC3)c2c1C | 25.1 |
| CC(Nc1ccc(Br)cn1)c1cc(Cl)ccc1O (centres undefined) | 5.61 |
| Cc1cc(N2CCC(C)CC2)nc(-n2nc(C)cc2C)n1 | 5.18 |
| COc1ccccc1N1CCN(C(=O)c2cc(-c3ccc(C)cc3)on2)CC1 | 7.85 |
| CCCN(CCC)S(=O)(=O)c1ccc(C(=O)Nc2nnc(-c3cccc(OC)c3)o2)cc1 | 0.26 |
| O=C(Nc1cccc(S(=O)(=O)c2cccc(NC(=O)C3CC3)c2)c1)C1CC1 | 5.25 |
| CN(c1ccccc1)c1nc(N2CCCC2)nc(-n2ccnc2)n1 | 4.03 |
